This note sets out measurements from ChEMBL document CHEMBL1157223, “Lupeol long-chain fatty acid esters with antimalarial activity from Holarrhena floribunda” (J Nat Prod, 2006).

Assay [1] relates to Plasmodium falciparum. Briefly: Antimalarial activity after 48 hrs against Plasmodium falciparum W2 by [3H]hypoxanthine uptake.
In assay [2] the test system is Plasmodium falciparum. Briefly: Antimalarial activity after 48 hrs against Plasmodium falciparum D6 by [3H]hypoxanthine uptake.
Assay [3] deals with Plasmodium falciparum. The assay can be described thus: Antimalarial activity against chloroquine-resistant Plasmodium falciparum FCR3 Gambia as 24 hrs [3H]hypoxanthine uptake. The conditions noted are these: FCR-3/Gambia. It is filed as functional, organism-based. In outline:
(§1)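 Human type B+ erythrocytes at 2% parasitemia and 4% hematocrit in RPMI-1640 (0.5% Albumax II, 16 µM hypoxanthine, HEPES, glucose); after 30 min at 37 °C, drug was added to final 1% parasitemia and 2% hematocrit. Test range 7.8–500 µM, with chloroquine at 3.9–500 nM and final DMSO under 2%. Incubation was 24 h, then [3H]-hypoxanthine for 18–24 h more; filters were counted. IC50 came from curve fitting, quadruplicates, 2–3 runs.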

The subject of assay [4] is Plasmodium falciparum. The assay can be described thus: Antimalarial activity after 24 hrs against chloroquine-sensitive Plasmodium falciparum 3D7 by [3H]hypoxanthine uptake. It is filed as functional, organism-based. In outline: as §1

Structures are written as SMILES. ≈ marks a conversion by molar mass, not a printed value. Where “and” joins values, the source holds several entries; their conditions need not be identical. Equal values may be shown once.

The term IC50 denotes the midpoint of a concentration-inhibition curve. `C=C[C@H]1CN2CC[C@H]1C[C@H]2[C@H](O)c1ccnc2ccc(OC)cc12` [QUININE]: the IC50 amounted to 67 µg/mL (≈ 207 µM) with Plasmodium falciparum [1] and 25 µg/mL (≈ 77.1 µM) in the assay with Plasmodium falciparum [2].
On the same counts, the results for `OC(c1cc(C(F)(F)F)nc2c(C(F)(F)F)cccc12)C1CCCCN1` (stereo not given) [MEFLOQUINE] are 28.5 µg/mL (≈ 75.3 µM) and 2550 µg/mL (≈ 6740 µM).
Take `C=C(C)[C@@H]1CC[C@]2(C)CC[C@]3(C)[C@H](CC[C@@H]4[C@@]5(C)CC[C@H](OC(=O)COCCCCCCCCCCCCCCCCCCCCCCCC)C(C)(C)[C@@H]5CC[C@]43C)[C@@H]12`: the IC50 in the assay on Plasmodium falciparum [3] is 84 µM and 69000 µg/mL; in the assay with Plasmodium falciparum [4], 135 µM.
With `C=C(C)[C@@H]1CC[C@]2(C)CC[C@]3(C)[C@H](CC[C@@H]4[C@@]5(C)CC[C@H](O)C(C)(C)[C@@H]5CC[C@]43C)[C@@H]12` [LUPEOL], the IC50 in the assay with Plasmodium falciparum [3] was 97 µM and 41000 µg/mL; with Plasmodium falciparum [4], 106 µM and 45000 µg/mL.
Take `C=C(C)[C@@H]1CC[C@]2(C)CC[C@]3(C)[C@H](CC[C@@H]4[C@@]5(C)CC[C@H](OC(=O)CC(O)CCCCCCCCCCCCCCCCC)C(C)(C)[C@@H]5CC[C@]43C)[C@@H]12` (stereo not given in full): the IC50 came to 269 µM in the assay on Plasmodium falciparum [3] and 282 µM with Plasmodium falciparum [4].
